Results gathered from unrelated publications.
Lines come from different studies, so protocols differ.
Target: Homeodomain-interacting protein kinase 4 (HIPK4, Homo sapiens, UniProt Q8NE63)
Read-out: enzyme activity
Mode: inhibitor
Sequence (Q8NE63 1-616, as in one of the studies): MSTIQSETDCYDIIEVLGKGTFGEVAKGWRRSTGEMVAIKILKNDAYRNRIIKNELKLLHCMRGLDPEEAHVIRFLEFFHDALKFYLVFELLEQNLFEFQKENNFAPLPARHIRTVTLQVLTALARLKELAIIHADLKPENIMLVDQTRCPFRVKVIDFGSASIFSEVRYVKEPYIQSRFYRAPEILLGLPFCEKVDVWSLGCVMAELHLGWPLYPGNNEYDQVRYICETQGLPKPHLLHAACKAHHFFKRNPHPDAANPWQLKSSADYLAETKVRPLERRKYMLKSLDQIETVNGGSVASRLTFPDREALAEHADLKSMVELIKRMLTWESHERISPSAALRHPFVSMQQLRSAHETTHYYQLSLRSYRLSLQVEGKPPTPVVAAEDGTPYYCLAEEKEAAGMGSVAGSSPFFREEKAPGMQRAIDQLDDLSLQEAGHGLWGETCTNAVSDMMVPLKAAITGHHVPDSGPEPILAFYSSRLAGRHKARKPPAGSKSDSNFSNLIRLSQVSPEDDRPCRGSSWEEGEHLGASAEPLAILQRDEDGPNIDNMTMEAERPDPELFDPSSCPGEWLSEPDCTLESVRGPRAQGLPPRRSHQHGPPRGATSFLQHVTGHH

Cc1sc(C(=O)NC2COC2)cc1-n1cc(NC(=O)Nc2c(F)cccc2Cl)cn1 — remaining activity (10 µM): 98.4%
O=C(O)c1ccc2c(c1)nc(Nc1ccccc1)c1ccncc12 — remaining activity (radiometric; 1 µM): -2%
Cc1ccc(C(=O)Nc2ccc(CN3CCN(C)CC3)c(C(F)(F)F)c2)cc1C#Cc1cnc2cccnn12 — remaining activity (23.5 nM): 71%
O=C(Nc1cnn(-c2csc(C(=O)NC3COC3)c2)c1)Nc1ccccc1Cl — remaining activity (5 µM): 100%
COc1cc(Cl)c(C(=O)N[C@@H](CN[C@H]2CC[C@@H](N)CC2)Cc2ccc(C#N)cc2)cc1-c1ccc(CN[C@H](C)c2ccc(C)cc2)o1 — remaining activity (1 µM): 90%
CC(C)(O)[C@H]1CC[C@H](Nc2ccc3ncc(-c4cccc(C(F)(F)F)c4)n3n2)CC1 — remaining activity (1 µM): 23.6%
O=C(O)c1ccc2c(c1)nc(NCc1ccccc1)c1ncncc12 — remaining activity (radiometric; 1 µM): 63%
CC(C)(C)c1nc(-c2cccc(NS(=O)(=O)c3c(F)cccc3F)c2F)c(-c2ccnc(N)n2)s1 — remaining activity (radiometric; 1 µM): 37%
O=C(O)c1ccc2c(c1)nc(NCCc1ccccc1)c1ncncc12 — remaining activity (radiometric; 1 µM): 29%
CC(C)(C)c1nc2c(s1)c1nc(N)ncc1c1ccc(NS(=O)(=O)c3c(F)cccc3F)c(F)c12 — remaining activity (radiometric; 1 µM): 82%
